From ChEMBL document CHEMBL1121929, “[(3-aryl-1,2-benzisoxazol-6-yl)oxy]acetic acids. A new diuretic series” (1982)

Tests used:
Canis familiaris [1] = assay: Diuretic activity was measured after oral administration in conscious water loaded dogs at 20 mg/kg after 1 hr; format: functional, Canis lupus familiaris, Urine
Procedure, shortened: (§1)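 Male mongrel dogs (20–25 kg) were given 20 mL/kg tap water by gavage about 15 h before drug, with water ad libitum overnight. On the test day they received 4 mL/kg tap water hourly for 7 h, and the bladder was emptied at each interval. Drug was gavaged in the 4 mL/kg water load after the third urine sample, with Tween 80 added when it was poorly soluble. Urinary Na+ was measured by flame photometry as the mean excretory rate (μequiv/kg) per interval per animal. Each dog was its own control, using the hour before dosing.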

Mus musculus [2] = assay: The diuretic activity was measured after oral administration in saline loaded mice at 64 mg/kg after 5 hr; format: functional, Urine
Procedure, shortened: (§2)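 Mice were dosed orally with drug in 1% saline at 10 mL/kg, at 4 or 64 mg/kg, alongside a vehicle control. There were 10 mice per group, housed 5 per metabolic cage. Pooled urine was analysed for sodium by flame photometry and expressed as mean mequiv/kg/5 h.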

Mus musculus [3] = assay: The diuretic activity of compound was measured after oral administration in saline loaded mice at 8 mg/kg after 5h; micro equiv of Na+/kg; format: functional, Urine
Mus musculus [4] = assay: The diuretic activity of compound was measured after oral administration in saline loaded mice at 4 mg/kg after 5h.; format: functional, Urine; procedure, shortened: as §2
Mus musculus [5] = assay: The diuretic activity of compound was measured after oral administration in saline loaded mice at 64 mg/kg after 5h.; format: functional, Urine; procedure, shortened: as §2
Canis familiaris [6] = assay: The diuretic activity of compound was measured after oral administration in conscious water loaded dogs at 5 mg/kg after 4 hr; Micro equiv of Na+/kg; format: functional, Canis lupus familiaris, Urine; procedure, shortened: as §1
Canis familiaris [7] = assay: The diuretic activity of compound was measured after oral administration in conscious water loaded dogs at 5 mg/kg after 5h; Micro equiv of Na+/kg; format: functional, Canis lupus familiaris, Urine; procedure, shortened: as §1
Canis familiaris [8] = assay: The diuretic activity of compound was measured after oral administration in conscious water loaded dogs at 5 mg/kg after 6 h; Micro equiv of Na+/kg; format: functional, Canis lupus familiaris, Urine; procedure, shortened: as §1
Canis familiaris [9] = assay: Diuretic activity was measured after oral administration in conscious water loaded dogs at 5 mg/kg after 1 hr; format: functional, Canis lupus familiaris, Urine; procedure, shortened: as §1
Canis familiaris [10] = assay: The diuretic activity of compound was measured after oral administration in conscious water loaded dogs at 5 mg/kg after 1 hr; Micro equiv of Na+/kg; format: functional, Canis lupus familiaris, Urine; procedure, shortened: as §1
Canis familiaris [11] = assay: The diuretic activity of compound was measured after oral administration in conscious water loaded dogs at 5 mg/kg after 2 hr; Micro equiv of Na+/kg; format: functional, Canis lupus familiaris, Urine; procedure, shortened: as §1
Canis familiaris [12] = assay: The diuretic activity of compound was measured after oral administration in conscious water loaded dogs at 5 mg/kg after 3 hr; Micro equiv of Na+/kg; format: functional, Canis lupus familiaris, Urine; procedure, shortened: as §1
Mus musculus [13] = assay: The diuretic activity was measured after oral administration in saline loaded mice at 4 mg/kg after 5 hr; format: functional, Urine; procedure, shortened: as §2
Canis familiaris [14] = assay: Diuretic activity was measured after oral administration in conscious water loaded dogs at 10 mg/kg after 2 hr

| SMILES | Oral diuretic activity (Canis familiaris [1]) | Oral diuretic activity (Mus musculus [2]) | Oral diuretic activity (Mus musculus [4]) | Oral diuretic activity (Mus musculus [5]) | Oral diuretic activity (Mus musculus [13]) | also measured |
| --- | --- | --- | --- | --- | --- | --- |
| Cc1c(OCC(=O)O)ccc2c(-c3ccccc3F)noc12 | 478.9 u equiv of [Na+] kg-1 hr-1 | 7.24 m equiv [Na+] 5hr-1kg-1 |  |  |  | Oral diuretic activity (Mus musculus [3]): 1.86 m equiv [Na+] 5hr-1kg-1 |
| O=C(O)COc1ccc2c(-c3cccc[n+]3[O-])noc2c1Cl | 116.6 u equiv of [Na+] kg-1 hr-1 |  | 0.5 m equiv [Na+] 5hr-1kg-1 | 1 m equiv [Na+] 5hr-1kg-1 |  |  |
| C=C(CC)C(=O)c1ccc(OCC(=O)O)c(Cl)c1Cl [ETHACRYNIC ACID] | 703 µequiv [Na+] kg-1 hr-1 |  | 1.09 m equiv [Na+] 5hr-1kg-1 | 4.14 m equiv [Na+] 5hr-1kg-1 |  |  |
| NS(=O)(=O)c1cc(C(=O)O)c(NCc2ccco2)cc1Cl [FUROSEMIDE] |  | 7.96 m equiv [Na+] 5hr-1kg-1 |  |  | 1.93 m equiv [Na+] 5hr-1kg-1 | Oral diuretic activity (Canis familiaris [6]): 333.9 u equiv of [Na+] kg-1; Oral diuretic activity (Canis familiaris [7]): 144.1 u equiv of [Na+] kg-1; Oral diuretic activity (Canis familiaris [8]): 40.4 u equiv of [Na+] kg-1; Oral diuretic activity (Canis familiaris [9]): 1311.5 u equiv of [Na+] kg-1 hr-1; Oral diuretic activity (Canis familiaris [10]): 1207 u equiv of [Na+] kg-1; Oral diuretic activity (Canis familiaris [11]): 1311.5 u equiv of [Na+] kg-1; Oral diuretic activity (Canis familiaris [12]): 763.6 u equiv of [Na+] kg-1 |
| CC1(c2ccccc2)Cc2cc(OCC(=O)O)c(Cl)c(Cl)c2C1=O (stereo unspecified) [INDACRINONE] |  | 7.6 m equiv [Na+] 5hr-1kg-1 |  |  | 2.1 m equiv [Na+] 5hr-1kg-1 | Oral diuretic activity (Canis familiaris [14]): 1141.4 u equiv of [Na+] kg-1 hr-1 |
